# Measurements as given in ChEMBL document CHEMBL1122471, “1,3-Diaryltriazenes: a new class of anorectic agents” (1983).
# Assays:
# Rattus norvegicus [1] = experiment: Percentage of body weight reduction in male Sprague-Dawley rats at 50 mg/kg; 46-60% reduction from controls; assay type: functional
# Procedure, shortened: (§1)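 Individually housed male CD Sprague-Dawley rats trained to eat their ration within 5 h were dosed orally once daily for 5 days, 10 vehicle controls and 10 treated. Body weight was taken daily before dosing. Reduction from concurrent controls was scored in bands: 16-30%, 31-45%, 46-60%, ≥61%.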
# Rattus norvegicus [2] = experiment: Percentage of body weight reduction in male Sprague-Dawley rats at 50 mg/kg; assay type: functional; procedure, shortened: as §1
# Rattus norvegicus [3] = experiment: Percentage of body weight reduction in male Sprague-Dawley rats at 50 mg/kg; […] reduction from controls; assay type: functional; procedure, shortened: as §1
# Rattus norvegicus [4] = experiment: Percentage of body weight reduction in male Sprague-Dawley rats at 50 mg/kg; 31-45% reduction from controls; assay type: functional
# Procedure, shortened: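 Individually housed male CD Sprague-Dawley rats trained to eat their ration within 5 h were dosed orally once daily for 5 days, 10 vehicle controls and 10 treated. Body weight was taken daily before dosing.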
# Rattus norvegicus [5] = experiment: Percentage of body weight reduction in male Sprague-Dawley rats at 25 mg/kg; assay type: functional; procedure, shortened: as §1
# Rattus norvegicus [6] = experiment: Percentage of body weight reduction in male Sprague-Dawley rats at 25 mg/kg; 31-45% reduction from controls
# Rattus norvegicus [7] = experiment: Percentage of body weight reduction in male Sprague-Dawley rats at 30 mg/kg; assay type: functional; procedure, shortened: as §1
# Rattus norvegicus [8] = experiment: Percentage of body weight reduction in male Sprague-Dawley rats at 50 mg/kg;; assay type: functional; procedure, shortened: as §1
smiles,measurement,setting,value
N#Cc1ccc(C(F)(F)F)cc1NN=Nc1c(Cl)cccc1Cl,Body weight reduction,Rattus norvegicus [1]; dose 50 mg/kg,46%
CNC(=O)N(N=Nc1cc(C(F)(F)F)ccc1C#N)c1cc(C(F)(F)F)ccc1C#N,Body weight reduction,"Rattus norvegicus [1]; dose 25 mg/kg, in the assay text read “at 25 mg/kg” for “at 50 mg/kg”",46%
FC(F)(F)c1cccc(N=NNc2cccc(C(F)(F)F)c2)c1,Body weight reduction,Rattus norvegicus [2],<15%
N#Cc1ccc(C(F)(F)F)cc1N=NNc1ccc(C(=O)O)cc1,Body weight reduction,Rattus norvegicus [3],16%
N#Cc1ccc(Cl)cc1N=NNc1cc(Cl)ccc1C#N,Body weight reduction,Rattus norvegicus [4],31%
CN(N=Nc1ccccc1)c1ccccc1,Body weight reduction,Rattus norvegicus [4],31%
CC(C)C(=O)N(N=Nc1cc(C(F)(F)F)ccc1C#N)c1cc(C(F)(F)F)ccc1C#N,Body weight reduction,Rattus norvegicus [5],>61%
CC(=O)N(N=Nc1cccc(C(F)(F)F)c1)c1cc(C(F)(F)F)ccc1C#N,Body weight reduction,Rattus norvegicus [2],<15%
Cc1ccc(C#N)c(N=NNc2cc(C)ccc2C#N)c1,Body weight reduction,Rattus norvegicus [2],<15%
N#Cc1ccc(C(F)(F)F)cc1N=NN(C(=O)Nc1ccccc1)c1cc(C(F)(F)F)ccc1C#N,Body weight reduction,Rattus norvegicus [1]; dose 50 mg/kg,46%
CCCCC(=O)N(N=Nc1cc(C(F)(F)F)ccc1C#N)c1cc(C(F)(F)F)ccc1C#N,Body weight reduction,Rattus norvegicus [1]; dose 50 mg/kg,46%
Clc1cccc(N=NNc2cccc(Cl)c2Cl)c1Cl,Body weight reduction,Rattus norvegicus [6],31%
Clc1cccc(Cl)c1N=NNc1c(Cl)cccc1Cl,Body weight reduction,Rattus norvegicus [2],<15%
Clc1ccc(N=NNc2ccc(Cl)cc2)cc1,Body weight reduction,Rattus norvegicus [1]; dose 50 mg/kg,46%
CC(=O)N(N=Nc1c(Cl)cccc1Cl)c1cc(C(F)(F)F)ccc1C#N,Body weight reduction,Rattus norvegicus [2],<15%
N#Cc1ccc(C(F)(F)F)cc1N=NN(C(=O)CCl)c1cc(C(F)(F)F)ccc1C#N,Body weight reduction,Rattus norvegicus [2],<15%
CCOC(=O)N(N=Nc1cc(C(F)(F)F)ccc1C#N)c1cc(C(F)(F)F)ccc1C#N,Body weight reduction,Rattus norvegicus [2],>61%
FC(F)(F)c1ccc(Cl)c(N=NNc2cc(C(F)(F)F)ccc2Cl)c1,Body weight reduction,Rattus norvegicus [2],<15%
N#Cc1cc(C(F)(F)F)ccc1N=NNc1ccc(C(F)(F)F)cc1C#N,Body weight reduction,Rattus norvegicus [4],31%
N#Cc1ccc(C(F)(F)F)cc1N=NN(C(=O)c1ccccc1)c1cc(C(F)(F)F)ccc1C#N,Body weight reduction,Rattus norvegicus [2],<15%
CC(=O)N(N=Nc1ccccc1)c1ccccc1,Body weight reduction,Rattus norvegicus [2],>61%
N#Cc1ccc(C(F)(F)F)cc1N=NNc1cccc(C(F)(F)F)c1,Body weight reduction,Rattus norvegicus [2],<15%
Clc1ccccc1N=NNc1ccccc1Cl,Body weight reduction,Rattus norvegicus [2],<15%
CCOC(=O)NC(=O)N(N=Nc1cc(C(F)(F)F)ccc1C#N)c1cc(C(F)(F)F)ccc1C#N,Body weight reduction,Rattus norvegicus [2],>61%
CC(=O)N(N=Nc1cc(C(F)(F)F)ccc1C#N)c1cc(C(F)(F)F)ccc1C#N,Body weight reduction,Rattus norvegicus [2],>61%
CN(N=Nc1cc(C(F)(F)F)ccc1C#N)c1cc(C(F)(F)F)ccc1C#N,Body weight reduction,Rattus norvegicus [7],<15%
FC(F)(F)c1ccccc1N=NNc1ccccc1C(F)(F)F,Body weight reduction,Rattus norvegicus [4],31%
N#Cc1ccc(C(F)(F)F)cc1NN=Nc1cc(C(F)(F)F)ccc1C(=O)O,Body weight reduction,Rattus norvegicus [3],16%
FC(F)(F)c1ccc(Br)c(N=NNc2cc(C(F)(F)F)ccc2Br)c1,Body weight reduction,Rattus norvegicus [2],<15%
COc1ccccc1N=NNc1ccccc1OC,Body weight reduction,Rattus norvegicus [1]; dose 50 mg/kg,46%
CCCC(=O)N(N=Nc1cc(C(F)(F)F)ccc1C#N)c1cc(C(F)(F)F)ccc1C#N,Body weight reduction,Rattus norvegicus [5],>61%
CCCNC(=O)N(N=Nc1cc(C(F)(F)F)ccc1C#N)c1cc(C(F)(F)F)ccc1C#N,Body weight reduction,Rattus norvegicus [4],31%
N#Cc1ccc(C(F)(F)F)cc1NN=Nc1ccccc1,Body weight reduction,Rattus norvegicus [3],16%
N#Cc1ccccc1N=NNc1ccccc1C#N,Body weight reduction,Rattus norvegicus [8],<15%
CC(=O)N(N=Nc1ccc(C(F)(F)F)cc1C#N)c1ccc(C(F)(F)F)cc1,Body weight reduction,Rattus norvegicus [1]; dose 50 mg/kg,46%
CCC(=O)N(N=Nc1cc(C(F)(F)F)ccc1C#N)c1cc(C(F)(F)F)ccc1C#N,Body weight reduction,Rattus norvegicus [1]; dose 50 mg/kg,46%
COC(=O)c1ccc(C(F)(F)F)cc1N=NNc1cc(C(F)(F)F)ccc1C(=O)OC,Body weight reduction,Rattus norvegicus [2],<15%
FC(F)(F)c1ccc(N=NNc2ccc(C(F)(F)F)cc2)cc1,Body weight reduction,Rattus norvegicus [2],<15%
COC(=O)CC(=O)N(N=Nc1cc(C(F)(F)F)ccc1C#N)c1cc(C(F)(F)F)ccc1C#N,Body weight reduction,Rattus norvegicus [1]; dose 50 mg/kg,46%
